Assay results reported in ChEMBL document CHEMBL4715736, “Identification of anticancer agents based on the thieno[2,3-b]pyridine and 1H-pyrazole molecular scaffolds” (2016).

System: OVCAR-4
Test: Growth inhibition of human OVCAR-4 cells assessed as cell growth at 10 uM incubated for 48 hrs by sulforhodamine B assay relative to control
Type: functional
Conditions: read-out: Activity
In short: (§1)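 Run by the NCI Developmental Therapeutics Program as part of its 60-line human tumour panel. Each compound tested at a single 10 µM dose. Growth expressed as % relative to untreated control cells (100%).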

Row | Structure (SMILES) | growth at 10 µM [%]
1 | Cc1ccc(NC(=O)c2sc3nc4c(cc3c2N)C(=O)CCC4)cc1C | 32

System: SW-620
Test: Growth inhibition of human SW-620 cells assessed as cell growth at 10 uM incubated for 48 hrs by sulforhodamine B assay relative to control
Type: functional
Conditions: read-out: Activity
In short: as §1

Row | Structure (SMILES) | growth at 10 µM [%]
2 | Cc1ccc(NC(=O)c2sc3nc4c(cc3c2N)C(=O)CCC4)cc1C | 15

System: MCF7
Test: Growth inhibition of human MCF7 cells assessed as cell growth at 10 uM incubated for 48 hrs by sulforhodamine B assay relative to control
Type: functional
Conditions: read-out: Activity
In short: (§2)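 Submitted to the NCI Developmental Therapeutics Program for the NCI60 human tumour cell line panel. First screen at a single 10 µM concentration. Read-out is growth relative to untreated control cells set at 100%.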

Row | Structure (SMILES) | growth at 10 µM [%]
3 | Cc1ccc(NC(=O)c2sc3nc4c(cc3c2N)C(=O)CCC4)cc1C | 10.7

System: CAKI-1
Test: Growth inhibition of human CAKI-1 cells assessed as cell growth at 10 uM incubated for 48 hrs by sulforhodamine B assay relative to control
Type: functional
Conditions: read-out: Activity
In short: (§3)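 NCI Developmental Therapeutics Program NCI60 panel. Compounds that were active in the 10 µM one-dose screen went on to dose–response testing. Growth at each concentration is expressed relative to untreated control (100%). GI50 (concentration giving 50% of maximal inhibition of proliferation) and TGI (concentration giving total growth inhibition) were derived from the curves.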

Row | Structure (SMILES) | growth at 10 µM [%]
4 | Cc1ccc(NC(=O)c2sc3nc4c(cc3c2N)C(=O)CCC4)cc1C | 35.7

System: SNB-19
Test: Growth inhibition of human SNB-19 cells assessed as cell growth at 10 uM incubated for 48 hrs by sulforhodamine B assay relative to control
Type: functional
Conditions: read-out: Activity
In short: as §1

Row | Structure (SMILES) | growth at 10 µM [%]
5 | Cc1ccc(NC(=O)c2sc3nc4c(cc3c2N)C(=O)CCC4)cc1C | 31

System: SNB-19
Test: Growth inhibition of human SNB-19 cells assessed as cell growth at 100 uM incubated for 48 hrs by sulforhodamine B assay relative to control
Type: functional
Conditions: read-out: Activity

Row | Structure (SMILES) | growth at 100 µM [%]
6 | Cc1ccc(NC(=O)c2sc3nc4c(cc3c2N)C(=O)CCC4)cc1C | 29

System: SF-295
Test: Growth inhibition of human SF-295 cells assessed as cell growth at 0.01 uM incubated for 48 hrs by sulforhodamine B assay relative to control
Type: functional
Conditions: read-out: Activity

Row | Structure (SMILES) | growth at 0.01 µM [%]
7 | Cc1ccc(NC(=O)c2sc3nc4c(cc3c2N)C(=O)CCC4)cc1C | 91

System: SK-OV-3
Test: Growth inhibition of human SK-OV-3 cells assessed as cell growth at 10 uM incubated for 48 hrs by sulforhodamine B assay relative to control
Type: functional
Conditions: read-out: Activity
In short: as §1

Row | Structure (SMILES) | growth at 10 µM [%]
8 | Cc1ccc(NC(=O)c2sc3nc4c(cc3c2N)C(=O)CCC4)cc1C | 4.9

System: COLO 205
Test: Growth inhibition of human COLO 205 cells assessed as cell growth at 10 uM incubated for 48 hrs by sulforhodamine B assay relative to control
Type: functional
Conditions: read-out: Activity
In short: as §3

Row | Structure (SMILES) | growth at 10 µM [%]
9 | Cc1ccc(NC(=O)c2sc3nc4c(cc3c2N)C(=O)CCC4)cc1C | -63

System: 786-0
Test: Growth inhibition of human 786-0 cells assessed as cell growth at 10 uM incubated for 48 hrs by sulforhodamine B assay relative to control
Type: functional
Conditions: read-out: Activity
In short: as §3

Row | Structure (SMILES) | growth at 10 µM [%]
10 | Cc1ccc(NC(=O)c2sc3nc4c(cc3c2N)C(=O)CCC4)cc1C | 29

System: RPMI-8226
Test: Growth inhibition of human RPMI-8226 cells assessed as cell growth at 10 uM incubated for 48 hrs by sulforhodamine B assay relative to control
Type: functional
Conditions: read-out: Activity
In short: as §1

Row | Structure (SMILES) | growth at 10 µM [%]
11 | Cc1ccc(NC(=O)c2sc3nc4c(cc3c2N)C(=O)CCC4)cc1C | -2

System: SK-MEL-2
Test: Growth inhibition of human SK-MEL-2 cells assessed as cell growth at 10 uM incubated for 48 hrs by sulforhodamine B assay relative to control
Type: functional
Conditions: read-out: Activity
In short: as §1

Row | Structure (SMILES) | growth at 10 µM [%]
12 | Cc1ccc(NC(=O)c2sc3nc4c(cc3c2N)C(=O)CCC4)cc1C | 31

System: KM12
Test: Growth inhibition of human KM12 cells assessed as cell growth at 1 uM incubated for 48 hrs by sulforhodamine B assay relative to control
Type: functional
Conditions: read-out: Activity

Row | Structure (SMILES) | growth at 1 µM [%]
13 | Cc1ccc(NC(=O)c2sc3nc4c(cc3c2N)C(=O)CCC4)cc1C | 24

System: HT-29
Test: Growth inhibition of human HT-29 cells assessed as cell growth at 10 uM incubated for 48 hrs by sulforhodamine B assay relative to control
Type: functional
Conditions: read-out: Activity
In short: as §2

Row | Structure (SMILES) | growth at 10 µM [%]
14 | Cc1ccc(NC(=O)c2sc3nc4c(cc3c2N)C(=O)CCC4)cc1C | 1

System: SR
Test: Growth inhibition of human SR cells assessed as cell growth at 10 uM incubated for 48 hrs by sulforhodamine B assay relative to control
Type: functional
Conditions: read-out: Activity
In short: as §1

Row | Structure (SMILES) | growth at 10 µM [%]
15 | Cc1ccc(NC(=O)c2sc3nc4c(cc3c2N)C(=O)CCC4)cc1C | 11

System: LOX IMVI
Test: Growth inhibition of human LOX IMVI cells assessed as cell growth at 10 uM incubated for 48 hrs by sulforhodamine B assay relative to control
Type: functional
Conditions: read-out: Activity
In short: as §2

Row | Structure (SMILES) | growth at 10 µM [%]
16 | Cc1ccc(NC(=O)c2sc3nc4c(cc3c2N)C(=O)CCC4)cc1C | 39.2

System: MDA-MB-231
Test: Growth inhibition of human MDA-MB-231 cells assessed as cell growth at 10 uM incubated for 48 hrs by sulforhodamine B assay relative to control
Type: functional
Conditions: read-out: Activity
In short: as §2

Row | Structure (SMILES) | growth at 10 µM [%]
17 | Cc1ccc(NC(=O)c2sc3nc4c(cc3c2N)C(=O)CCC4)cc1C | 22

System: T47D
Test: Growth inhibition of human T47D cells assessed as cell growth at 10 uM incubated for 48 hrs by sulforhodamine B assay relative to control
Type: functional
Conditions: read-out: Activity
In short: as §1

Row | Structure (SMILES) | growth at 10 µM [%]
18 | Cc1ccc(NC(=O)c2sc3nc4c(cc3c2N)C(=O)CCC4)cc1C | 24.1

System: HCC 2998
Test: Growth inhibition of human HCC 2998 cells assessed as cell growth at 10 uM incubated for 48 hrs by sulforhodamine B assay relative to control
Type: functional
Conditions: read-out: Activity
In short: as §3

Row | Structure (SMILES) | growth at 10 µM [%]
19 | Cc1ccc(NC(=O)c2sc3nc4c(cc3c2N)C(=O)CCC4)cc1C | 10

System: BT-549
Test: Growth inhibition of human BT-549 cells assessed as cell growth at 10 uM incubated for 48 hrs by sulforhodamine B assay relative to control
Type: functional
Conditions: read-out: Activity
In short: (§4)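 NCI Developmental Therapeutics Program NCI60 human tumour cell line panel, one-dose primary screen with every compound at 10 µM. Growth is expressed as % of untreated control cells (100%).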

Row | Structure (SMILES) | growth at 10 µM [%]
20 | Cc1ccc(NC(=O)c2sc3nc4c(cc3c2N)C(=O)CCC4)cc1C | 63

System: HCT-15
Test: Growth inhibition of human HCT-15 cells incubated for 48 hrs by sulforhodamine B assay
Type: functional
Conditions: not given
In short: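 NCI60 panel at the NCI Developmental Therapeutics Program. Only compounds active in the 10 µM screen went to dose-response testing. GI50, the concentration giving 50% of maximal inhibition of proliferation, and TGI, the concentration giving total growth inhibition, were derived from the dose-response curves.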

Row | Structure (SMILES) | GI50 [nM] | LC50 [nM] | TGI [nM]
21 | Cc1ccc(NC(=O)c2sc3nc4c(cc3c2N)C(=O)CCC4)cc1C | 486 | > 100000 | > 100000

System: NCI-H522
Test: Growth inhibition of human NCI-H522 cells assessed as cell growth at 10 uM incubated for 48 hrs by sulforhodamine B assay relative to control
Type: functional
Conditions: read-out: Activity
In short: as §2

Row | Structure (SMILES) | growth at 10 µM [%]
22 | Cc1ccc(NC(=O)c2sc3nc4c(cc3c2N)C(=O)CCC4)cc1C | -9.22

System: K562
Test: Growth inhibition of human K562 cells assessed as cell growth at 10 uM incubated for 48 hrs by sulforhodamine B assay relative to control
Type: functional
Conditions: read-out: Activity
In short: as §2

Row | Structure (SMILES) | growth at 10 µM [%]
23 | Cc1ccc(NC(=O)c2sc3nc4c(cc3c2N)C(=O)CCC4)cc1C | 5

System: SF-539
Test: Growth inhibition of human SF-539 cells incubated for 48 hrs by sulforhodamine B assay
Type: functional
Conditions: not given
In short: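 NCI DTP 60-line human tumour panel. Dose-response curves were run only for ligands active in the initial 10 µM screen. GI50 (concentration giving 50% of maximal inhibition of proliferation) and TGI (concentration giving total growth inhibition) were derived from these curves.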

Row | Structure (SMILES) | GI50 [nM]
24 | Cc1ccc(NC(=O)c2sc3nc4c(cc3c2N)C(=O)CCC4)cc1C | 404

Same assay, conditions: read-out: LC50 (the source's name)

Row | Structure (SMILES) | CC50 [nM]
25 | Cc1ccc(NC(=O)c2sc3nc4c(cc3c2N)C(=O)CCC4)cc1C | > 100000

System: MOLT-4
Test: Growth inhibition of human MOLT-4 cells assessed as cell growth at 0.01 uM incubated for 48 hrs by sulforhodamine B assay relative to control
Type: functional
Conditions: read-out: Activity

Row | Structure (SMILES) | growth at 0.01 µM [%]
26 | Cc1ccc(NC(=O)c2sc3nc4c(cc3c2N)C(=O)CCC4)cc1C | 103

System: ACHN
Test: Growth inhibition of human ACHN cells assessed as cell growth at 10 uM incubated for 48 hrs by sulforhodamine B assay relative to control
Type: functional
Conditions: read-out: Activity
In short: as §4

Row | Structure (SMILES) | growth at 10 µM [%]
27 | Cc1ccc(NC(=O)c2sc3nc4c(cc3c2N)C(=O)CCC4)cc1C | 43

System: DU-145
Test: Growth inhibition of human DU-145 cells assessed as cell growth at 10 uM incubated for 48 hrs by sulforhodamine B assay relative to control
Type: functional
Conditions: read-out: Activity
In short: as §3

Row | Structure (SMILES) | growth at 10 µM [%]
28 | Cc1ccc(NC(=O)c2sc3nc4c(cc3c2N)C(=O)CCC4)cc1C | 8.18

System: SF-268
Test: Growth inhibition of human SF-268 cells assessed as cell growth at 10 uM incubated for 48 hrs by sulforhodamine B assay relative to control
Type: functional
Conditions: read-out: Activity
In short: as §1

Row | Structure (SMILES) | growth at 10 µM [%]
29 | Cc1ccc(NC(=O)c2sc3nc4c(cc3c2N)C(=O)CCC4)cc1C | 42.7

System: OVCAR-8
Test: Growth inhibition of human OVCAR-8 cells assessed as cell growth at 10 uM incubated for 48 hrs by sulforhodamine B assay relative to control
Type: functional
Conditions: read-out: Activity
In short: as §1

Row | Structure (SMILES) | growth at 10 µM [%]
30 | Cc1ccc(NC(=O)c2sc3nc4c(cc3c2N)C(=O)CCC4)cc1C | 31

System: CAKI-1
Test: Growth inhibition of human CAKI-1 cells assessed as cell growth at 100 uM incubated for 48 hrs by sulforhodamine B assay relative to control
Type: functional
Conditions: read-out: Activity
In short: as §3

Row | Structure (SMILES) | growth at 100 µM [%]
31 | Cc1ccc(NC(=O)c2sc3nc4c(cc3c2N)C(=O)CCC4)cc1C | 22

System: TK-10
Test: Growth inhibition of human TK-10 cells assessed as cell growth at 10 uM incubated for 48 hrs by sulforhodamine B assay relative to control
Type: functional
Conditions: read-out: Activity
In short: as §1

Row | Structure (SMILES) | growth at 10 µM [%]
32 | Cc1ccc(NC(=O)c2sc3nc4c(cc3c2N)C(=O)CCC4)cc1C | 56

System: LOX IMVI
Test: Growth inhibition of human LOX IMVI cells assessed as cell growth at 0.1 uM incubated for 48 hrs by sulforhodamine B assay relative to control
Type: functional
Conditions: read-out: Activity

Row | Structure (SMILES) | growth at 0.1 µM [%]
33 | Cc1ccc(NC(=O)c2sc3nc4c(cc3c2N)C(=O)CCC4)cc1C | 98
